# Compounds with a hit are over-represented: about 3.5% of the library has one in this group of screens.
# MrgX1 PAM = human MrgX1 positive allosteric modulation, primary screen; Q96LB2; MrgX1-HEK293, Fluo-4 calcium flux, FDSS; hits give high values; B-score at 10 µM; 310,000 compounds, 0.63% hits;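 active = plate-corrected calcium response at least 3 library SD above typical, normal starting fluorescence, not activating the receptor alone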;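 also: compound read alongside a low EC10 to EC30 dose of BAM8-22 agonist; peak minus trough fluorescence over baseline measured at the second addition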
# Target sequence (Q96LB2 whole entry, looked up): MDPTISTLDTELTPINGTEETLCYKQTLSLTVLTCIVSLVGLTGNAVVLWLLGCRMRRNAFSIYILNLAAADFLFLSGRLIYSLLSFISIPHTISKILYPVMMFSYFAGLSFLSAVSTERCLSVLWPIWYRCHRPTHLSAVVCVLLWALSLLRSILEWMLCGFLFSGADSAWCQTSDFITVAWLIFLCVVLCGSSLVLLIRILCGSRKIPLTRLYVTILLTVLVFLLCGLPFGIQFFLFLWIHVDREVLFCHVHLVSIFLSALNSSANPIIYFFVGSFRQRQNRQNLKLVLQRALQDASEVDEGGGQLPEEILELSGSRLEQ
# RGS4 inh = inhibitors of human RGS4; B-score at 10 µM; 310,000 compounds, 0.45% hits; HEK293 M3R/RGS4 inducible, Fluo-4 calcium flux; hits give high values; triggered by carbachol at its EC20; P49798; AID 463165;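 active = B-score, a plate-corrected calcium signal, over three deviations above library mean, with baseline fluorescence within five deviations of library mean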;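 also: RGS4 expression induced by doxycycline in cells with stable M3 receptor; B-score is computed from the integrated fluorescence ratio over baseline after carbachol; higher B-score means a larger calcium signal and so more RGS4 inhibition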
# Target sequence (P49798 whole entry, looked up): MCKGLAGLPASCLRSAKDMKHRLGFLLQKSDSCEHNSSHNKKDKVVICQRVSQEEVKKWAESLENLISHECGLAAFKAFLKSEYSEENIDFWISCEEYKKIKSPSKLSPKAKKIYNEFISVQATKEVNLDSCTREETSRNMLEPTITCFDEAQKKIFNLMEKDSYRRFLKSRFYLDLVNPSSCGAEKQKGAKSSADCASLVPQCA
# MrgX1 antag = blocks BAM8-22 activation of human MrgX1 receptor; Q96LB2; MRGX1-HEK293 calcium flux, Fluo-4, BAM8-22 antagonism; hits give low values; B-score at 10 µM; 310,000 compounds, 1.3% hits; AID 588676;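 active = calcium-response B-score plate-corrected more than 3 library SD below zero, starting fluorescence within 5 deviations, no agonist response on first addition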;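 also: peak minus trough fluorescence over baseline after final BAM8-22 challenge near maximal dose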
# RGS4 act = potentiators or activators of RGS4; B-score at 10 µM; AID 463111; HEK293 M3R/inducible RGS4, carbachol calcium flux Fluo4; hits give low values; 310,000 compounds, 0.92% hits;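 active = B-score of the integrated calcium signal more than 4 SD below the library mean, with starting fluorescence not abnormally high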;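 also: negative B-score means reduced calcium response which marks RGS4 activation or potentiation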
#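 Material: Inducible-RGS4 HEK293 cells carrying M3 receptor; also added: carbachol at ECmax as muscarinic agonist stimulus; incubation: compound preincubation 20 min at room temperature before agonist; signal: Fluo4-AM (2 µM) calcium-flux fluorescence, kinetic read; measure: integrated calcium ratio converted to B score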
# MrgX1 agonist = human MrgX1 receptor agonism, primary screen. 310,000 compounds, 0.44% hits. B-score at 10 µM. AID 588627. MrgX1-HEK293 cells, Fluo-4 calcium fluorescence, agonist mode; hits give high values;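 active = calcium response B-score plate-corrected fluorescence ratio at least 3 library SD, with starting fluorescence B-score inside 5 SD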
#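 System – MrgX1-expressing HEK293 cells · Incubation – cells plated overnight, dye loaded 0.5 h 37 °C, 0.5 h room temperature · Technique – kinetic Fluo-4 NW fluorescence of intracellular calcium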
# RGS4 act valid = confirmation of RGS4 activators. HEK293 M3R/RGS4 inducible, carbachol calcium flux Fluo4. shares compounds with RGS4 act. 1,100 compounds, 89% hits. inhibition, % at 10 µM;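 active = inhibition above 3 SD of the buffer control wells, cut at about 41% in these data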;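 also: signal is the integrated peak-minus-minimum Fluo4 fluorescence over baseline ratio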
# M3R Ca counter = activity in cells without induced RGS4 expression | inhibition, % at 10 µM | AID 602283 | HEK293 M3R non-induced RGS4, Fluo4 calcium flux; after carbachol challenge at its EC90 | shares compounds with RGS4 act | 1,100 compounds, 82% hits;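 active = inhibition exceeding 3 SD of buffer-only control wells, cut at about 26% in these data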;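 also: percent drop in integrated peak-minus-baseline over baseline Fluo4 ratio after carbachol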
# Numbers stand for hits; n = inactive; x = not tested or not shown.
SMILES,MrgX1 PAM,RGS4 inh,MrgX1 antag,RGS4 act,MrgX1 agonist,RGS4 act valid,M3R Ca counter
FC(F)(F)Oc1ccc(NC2=NCCCS2)cc1,n,n,n,n,n,x,x
C=CCN1C(=O)NC(=O)/C(=C/c2ccoc2)C1=O,n,n,-6.5,n,n,x,x
CC(C)CCn1c(=O)c(C(=O)Nc2ccccc2S(N)(=O)=O)c(O)c2ccccc21,n,n,n,n,n,x,x
Cc1cc(=O)oc2c(C)c(OCC(=O)N3C[C@H]4C[C@@H](C3)c3cccc(=O)n3C4)ccc12,n,n,n,n,n,x,x
Cc1ccc2c(c1)CC1(CN2C)C(=O)NC(=O)N(c2ccccc2C)C1=O (stereo unspecified),n,n,-8.5,n,n,x,x
COC(=O)C1=C(c2cc3ccccc3s2)C[C@@H]2CC[C@H]1N2C(=O)NCCNC(C)=O,n,n,n,n,n,x,x
Cc1cc(C)c(N=Cc2c(O)[nH]c(=O)[nH]c2=O)c(C)c1,n,n,n,n,n,x,x
COc1cc(OC)c(C=O)c(OC(=O)N(C)C)c1,n,n,n,n,n,x,x
CCCCCOc1ccc(C)cc1CN(CCCl)CCCl,n,n,n,n,n,x,x
Cc1cc(Cl)ccc1C(=O)C1CCCN(C2CCSCC2)C1 (stereo unspecified),n,n,n,-10,n,90,69
O=C(Nc1ccccc1Cl)OC1CN2CCC1CC2 (stereo unspecified),n,n,n,-8.5,n,88,62
O=C(Nc1cccc(Cl)c1)OC1CN2CCC1CC2 (stereo unspecified),n,n,n,n,n,x,x
CN1CCN(CCC(C#N)(c2ccccc2)c2ccccc2)CC1,n,n,n,-7.7,n,94,92
O=C(Nc1ccccc1F)OC1CN2CCC1CC2 (stereo unspecified),n,n,n,-10,n,51,n
Fc1ccc(C(OCCN2CCCC2)c2ccc(F)cc2)cc1,n,n,n,-9.3,n,88,37
NC1=C([N+](=O)[O-])C(c2ccc3c(c2)OCO3)c2c(c3ccccc3oc2=O)O1 (stereo unspecified),n,n,n,n,n,x,x
CCOC(=O)c1ccc(-[n+]2c(-c3ccccc3)cc(-c3ccccc3)cc2-c2ccccc2)cc1,n,n,n,n,28,x,x
Cc1cc(OCC(=O)NCc2ccc(S(N)(=O)=O)cc2)c2c3c(c(=O)oc2c1)CCC3,n,n,n,n,n,x,x
CCn1cc(C(=O)N2CCOCC2)c2ccccc21,n,n,n,n,n,x,x
COC(=O)C1=Nc2ccccc2/C1=C\c1c(O)n(-c2cc(OC)ccc2OC)c(=O)[nH]c1=O,n,n,n,n,n,x,x
[N-]=[N+]=NCCN1CCC(O)CCC1=O (stereo unspecified),n,n,n,n,n,x,x
CN1CCC(O)(c2ccc(Cl)cc2)C(C(=O)c2ccc(Cl)cc2)C1 (stereo unspecified),n,n,n,-9.6,n,94,66
O=C(c1ccc(Cl)cc1)C1CCCN(Cc2cccc3cnccc23)C1 (stereo unspecified),n,n,n,-7.3,n,x,x
CCOC(=O)c1cccc(-[n+]2c(-c3ccccc3)cc(-c3ccccc3)cc2-c2ccccc2)c1,n,n,-6.8,-7.7,n,x,x
Cc1c(C)c2ccc(OCC(=O)N3C[C@H]4C[C@@H](C3)c3cccc(=O)n3C4)c(C)c2oc1=O,n,n,n,-8.7,n,x,x
SMILES,MrgX1 PAM,RGS4 inh,MrgX1 antag,RGS4 act,MrgX1 agonist,RGS4 act valid,M3R Ca counter
Cc1ccc2c(c1)CC1(CN2C)C(=O)NC(=O)N(c2cccc(C)c2C)C1=O (stereo unspecified),n,n,n,n,n,x,x
O=C(c1ccc(Cl)cc1)C1CCCN(Cc2ccc3ncccc3c2)C1 (stereo unspecified),n,n,n,-7.3,n,x,x
C/C(=N\N1CCCCCC1)c1c(O)n(C)c(=O)n(C)c1=O,n,n,n,n,n,x,x
COc1cccc(N2C(=O)NC(=O)/C(=C/c3ccc4c(c3)Cc3ccccc3-4)C2=O)c1,n,n,n,n,n,x,x
CC1CN=C(Nc2cccc3ccccc23)S1 (stereo unspecified),n,n,n,-8.5,n,n,n
CCCCCn1c(=O)c(C(=O)Nc2ccccc2)c(O)c2ccccc21,n,n,n,n,n,x,x
Cc1ccc(N=C(/N=C(\N)N[N+](=O)[O-])Nc2ccc(C)cc2)cc1,n,n,n,n,n,x,x
C=CCC1(Nc2ccccc2)CC(C)N(C)CC1C (stereo unspecified),n,n,n,-7.7,n,59,84
CC(Cc1ccccc1Sc1ccccc1O)N(C)C (stereo unspecified),n,n,n,-8.6,n,93,91
O=c1cc(C(F)(F)F)c2cc3c4c(c2o1)CCCN4CCC3,n,n,n,-9.1,n,98,94
Cc1ccc(-c2cc(-c3ccc(C)cc3)[n+](C)o2)cc1,n,n,n,n,n,x,x
O=C(c1ccc(C(F)(F)F)cc1)C1CCCN(C2CCSCC2)C1 (stereo unspecified),n,n,n,-12,n,90,48
Cc1c(Br)c(=O)oc2cc(OCC(=O)N3C[C@H]4C[C@@H](C3)c3cccc(=O)n3C4)ccc12,n,n,n,-7.5,n,x,x
Clc1ccc(OCC#CCN2CCCC2)cc1,n,n,n,-9.6,n,54,n
COc1ccc(CN2CCCC(C(=O)c3ccc(Cl)cc3)C2)c(OC)c1 (stereo unspecified),n,n,n,n,n,x,x
Cn1cccc1/C=C1/C(=O)NC(=O)N(Cc2ccccc2)C1=O,n,n,n,n,n,x,x
Cc1ccccc1C(O)(Cc1ccccc1)C1CN2CCC1CC2 (stereo unspecified),n,n,n,-8.2,n,92,88
O=C(/C=C/c1ccc(F)cc1)NC(=S)N1C[C@H]2C[C@H](C1)c1cccc(=O)n1C2,n,n,n,n,n,x,x
CCCCn1c(O)c(C(=O)/C=C/c2c[nH]c3ccccc23)c(=O)[nH]c1=O,n,n,n,n,n,x,x
CCN1CCC(N(C)C2CCCCC2)CC1,n,n,n,n,n,x,x
C=CCN1C(=O)/C(=C/c2cc(C)n(-c3ccccn3)c2C)C(=O)NC1=S,n,n,-5.2,n,n,x,x
OC(C#CCN1CCOCC1)(c1ccccc1)C1CCCC1 (stereo unspecified),n,n,n,-8.9,n,56,84

# Bioassay records as filed in PubChem BioAssay.
